ChEMBL document CHEMBL4028900, “Design of Novel 3-Pyrimidinylazaindole CDK2/9 Inhibitors with Potent In Vitro and In Vivo Antitumor Efficacy in a Triple-Negative Breast Cancer Model” (J Med Chem, 2017)
Each block holds one molecule with its values, some of them ahead of it.

Columns and labels:
4T1 [1] = test: Antitumor activity against mouse 4T1 cells allografted in Balb/C mouse assessed as tumor growth inhibition at 5 mg/kg, iv administered every 3 days for 21 days measured 2 times for every week during dosing relative to control; type: functional; settings: 4T1, iv, read-out: TGI
Summary of the method: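 4T1 cells were grown in RPMI-1640 with 10% FBS, pyruvate and NEAA at 37 °C and 5% CO2. Female Balb/C mice received 1×10^6 cells into the second mammary fat pad. At about 100 mm3, mice were grouped five per group and dosed by tail vein in 200 µL (PBS diluent) every three days for 21 days. Tumor volume (L×B²/2, caliper) and body weight were taken twice weekly. The experiment was repeated twice.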

Mus musculus [2] = test: Toxicity in Balb/C mouse allografted with mouse 4T1 cells assessed as body weight loss at 5 mg/kg, iv administered every 3 days for 21 days measured 2 times for every week during dosing; type: organism-based; settings: in vivo
Summary of the method: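 Female Balb/c mice received 1×10^6 4T1 cells into the second mammary fat pad. At about 100 mm3 tumor volume they were split into groups of five. Doses were given iv by tail vein in 200 µL every three days for 21 days, with a PBS diluent control. Body weight and tumor size were measured twice weekly, and the experiment was repeated twice.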

Mus musculus [3] = test: Toxicity in Balb/C mouse allografted with mouse 4T1 cells assessed as mortality at 5 mg/kg, iv administered every 3 days for 21 days; type: organism-based; settings: in vivo
[4] = Plasma concentration in BALB/c mouse at 2.5 mg/kg, iv at 1 hr by LC/MS-MS analysis; type: ADME, organism-based
[5] = target: Serine/threonine-protein kinase 26 (Homo sapiens) (UniProt Q9P289); test: Inhibition of MST4 (unknown origin) at 500 nM relative to control
HCT-116 = test: Antiproliferative activity against human HCT116 cells after 72 hrs by SRB assay; settings: HCT-116, 72 h
[6] = target: Ribosomal protein S6 kinase beta-1 (Homo sapiens) (UniProt P23443); test: Inhibition of S6K1 (unknown origin) at 100 nM relative to control
Sequence of Ribosomal protein S6 kinase beta-1 (Homo sapiens) (P23443 whole entry, looked up): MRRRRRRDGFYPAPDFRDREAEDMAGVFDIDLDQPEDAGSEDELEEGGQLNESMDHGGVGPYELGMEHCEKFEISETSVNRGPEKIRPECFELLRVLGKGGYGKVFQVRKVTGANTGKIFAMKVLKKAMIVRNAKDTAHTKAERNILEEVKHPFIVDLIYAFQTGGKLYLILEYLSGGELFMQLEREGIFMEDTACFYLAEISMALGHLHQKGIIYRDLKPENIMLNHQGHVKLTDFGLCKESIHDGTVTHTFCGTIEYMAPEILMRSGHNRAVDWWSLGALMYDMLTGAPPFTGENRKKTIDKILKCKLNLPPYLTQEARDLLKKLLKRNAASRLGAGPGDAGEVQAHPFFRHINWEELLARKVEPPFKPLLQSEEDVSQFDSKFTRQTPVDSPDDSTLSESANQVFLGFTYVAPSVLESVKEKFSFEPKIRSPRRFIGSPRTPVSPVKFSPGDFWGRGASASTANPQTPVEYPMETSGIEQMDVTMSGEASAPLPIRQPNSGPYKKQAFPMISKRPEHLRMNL

BT-549 = test: Antiproliferative activity against human BT549 cells
[7] = target: Tyrosine-protein kinase CSK (Homo sapiens) (UniProt P41240); test: Inhibition of CSK (unknown origin) at 500 nM relative to control
[8] = target: Insulin receptor-related protein (Homo sapiens) (UniProt P14616); test: Inhibition of IRR (unknown origin) at 100 nM relative to control
[9] = target: Serine/threonine-protein kinase Nek6 (Homo sapiens) (UniProt Q9HC98); test: Inhibition of NEK6 (unknown origin) at 100 nM relative to control
[10] = target: Serine/threonine-protein kinase 26 (Homo sapiens) (UniProt Q9P289); test: Inhibition of MST4 (unknown origin) at 100 nM relative to control
[11] = Antiproliferative activity against HEK cells; settings: Homo sapiens, HEK293
[12] = target: Vascular endothelial growth factor receptor 1 (Homo sapiens) (UniProt P17948); test: Inhibition of VEGFR1 (unknown origin) at 500 nM relative to control
Sequence of Vascular endothelial growth factor receptor 1 (Homo sapiens) (P17948 whole entry): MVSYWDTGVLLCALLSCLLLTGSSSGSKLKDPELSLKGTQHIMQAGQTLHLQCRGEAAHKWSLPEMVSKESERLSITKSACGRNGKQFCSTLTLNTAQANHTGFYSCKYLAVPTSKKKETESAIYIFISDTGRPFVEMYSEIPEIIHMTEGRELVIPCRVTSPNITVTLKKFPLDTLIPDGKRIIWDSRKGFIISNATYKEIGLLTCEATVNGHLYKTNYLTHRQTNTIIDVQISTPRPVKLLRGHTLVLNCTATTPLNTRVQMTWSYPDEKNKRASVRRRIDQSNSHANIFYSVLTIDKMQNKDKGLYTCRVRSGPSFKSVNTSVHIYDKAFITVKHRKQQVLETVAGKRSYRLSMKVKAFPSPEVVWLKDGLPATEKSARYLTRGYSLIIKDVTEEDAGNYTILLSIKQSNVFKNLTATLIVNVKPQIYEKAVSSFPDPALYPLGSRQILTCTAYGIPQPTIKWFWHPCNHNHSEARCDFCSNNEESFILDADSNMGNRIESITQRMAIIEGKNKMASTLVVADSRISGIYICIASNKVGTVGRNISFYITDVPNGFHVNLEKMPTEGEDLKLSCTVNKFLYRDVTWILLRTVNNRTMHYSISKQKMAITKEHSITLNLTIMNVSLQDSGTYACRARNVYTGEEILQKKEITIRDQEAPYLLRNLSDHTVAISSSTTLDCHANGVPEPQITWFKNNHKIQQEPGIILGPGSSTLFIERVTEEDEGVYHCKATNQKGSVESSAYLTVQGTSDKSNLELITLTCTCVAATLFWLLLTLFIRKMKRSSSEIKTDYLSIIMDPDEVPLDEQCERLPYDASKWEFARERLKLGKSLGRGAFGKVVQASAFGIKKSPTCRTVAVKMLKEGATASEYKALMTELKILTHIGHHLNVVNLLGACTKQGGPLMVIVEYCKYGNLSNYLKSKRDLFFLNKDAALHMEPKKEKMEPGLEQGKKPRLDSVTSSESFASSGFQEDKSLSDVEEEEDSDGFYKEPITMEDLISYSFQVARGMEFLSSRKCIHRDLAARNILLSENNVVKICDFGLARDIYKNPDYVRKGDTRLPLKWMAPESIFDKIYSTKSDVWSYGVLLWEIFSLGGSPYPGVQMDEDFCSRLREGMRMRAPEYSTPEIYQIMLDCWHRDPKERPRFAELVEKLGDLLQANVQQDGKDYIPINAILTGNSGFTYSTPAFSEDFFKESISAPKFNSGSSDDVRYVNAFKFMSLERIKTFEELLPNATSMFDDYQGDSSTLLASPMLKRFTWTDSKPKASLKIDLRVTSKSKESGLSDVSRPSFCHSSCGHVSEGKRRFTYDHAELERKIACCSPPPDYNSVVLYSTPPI

[13] = target: Dual specificity tyrosine-phosphorylation-regulated kinase 1A (Homo sapiens) (UniProt Q13627); settings: at 500 nM
[14] = target: Serine/threonine-protein kinase Chk1 (Homo sapiens) (UniProt O14757); test: Inhibition of CHK1 (unknown origin) at 500 nM relative to control
[15] = target: Inhibitor of nuclear factor kappa-B kinase subunit beta (Homo sapiens) (UniProt O14920); test: Inhibition of IKKbeta (unknown origin) at 100 nM relative to control
4T1 [16] = test: Antiproliferative activity against mouse 4T1 cells after 24 hrs by MTT assay; settings: 4T1, 24 h
MDA-MB-468 = test: Antiproliferative activity against human MDA-MB-468 cells
MCF7 = test: Antiproliferative activity against human MCF7 cells
[17] = target: Phosphatidylinositol 4,5-bisphosphate 3-kinase catalytic subunit alpha isoform (Homo sapiens) (UniProt P42336); test: Inhibition of PI3Kalpha (unknown origin) at 500 nM relative to control
[18] = target: Mitogen-activated protein kinase 10 (Homo sapiens) (UniProt P53779); test: Inhibition of JNK3 (unknown origin) at 100 nM relative to control
Sequence of Mitogen-activated protein kinase 10 (Homo sapiens) (P53779 whole entry): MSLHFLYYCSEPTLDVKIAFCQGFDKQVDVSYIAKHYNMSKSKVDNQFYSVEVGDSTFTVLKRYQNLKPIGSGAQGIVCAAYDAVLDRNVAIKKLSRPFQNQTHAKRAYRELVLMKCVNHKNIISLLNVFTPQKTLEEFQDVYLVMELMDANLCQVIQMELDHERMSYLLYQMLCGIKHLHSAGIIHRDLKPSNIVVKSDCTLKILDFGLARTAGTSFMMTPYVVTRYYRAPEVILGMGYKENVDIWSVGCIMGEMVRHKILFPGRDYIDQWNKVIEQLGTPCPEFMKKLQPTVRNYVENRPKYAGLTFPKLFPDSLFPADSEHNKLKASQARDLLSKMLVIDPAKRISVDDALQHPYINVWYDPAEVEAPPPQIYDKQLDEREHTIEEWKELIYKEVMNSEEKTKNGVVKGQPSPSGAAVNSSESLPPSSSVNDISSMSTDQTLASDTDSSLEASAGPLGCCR

[19] = target: Serine/threonine-protein kinase Nek6 (Homo sapiens) (UniProt Q9HC98); test: Inhibition of NEK6 (unknown origin) at 500 nM relative to control
SH-SY5Y = test: Antiproliferative activity against human SH-SY5Y cells after 24 hrs by MTT assay; type: functional, cell-based
[20] = target: Protein-tyrosine kinase 6 (Homo sapiens) (UniProt Q13882); test: Inhibition of BRK (unknown origin) at 500 nM relative to control
Sequence of Protein-tyrosine kinase 6 (Homo sapiens) (Q13882 whole entry, looked up): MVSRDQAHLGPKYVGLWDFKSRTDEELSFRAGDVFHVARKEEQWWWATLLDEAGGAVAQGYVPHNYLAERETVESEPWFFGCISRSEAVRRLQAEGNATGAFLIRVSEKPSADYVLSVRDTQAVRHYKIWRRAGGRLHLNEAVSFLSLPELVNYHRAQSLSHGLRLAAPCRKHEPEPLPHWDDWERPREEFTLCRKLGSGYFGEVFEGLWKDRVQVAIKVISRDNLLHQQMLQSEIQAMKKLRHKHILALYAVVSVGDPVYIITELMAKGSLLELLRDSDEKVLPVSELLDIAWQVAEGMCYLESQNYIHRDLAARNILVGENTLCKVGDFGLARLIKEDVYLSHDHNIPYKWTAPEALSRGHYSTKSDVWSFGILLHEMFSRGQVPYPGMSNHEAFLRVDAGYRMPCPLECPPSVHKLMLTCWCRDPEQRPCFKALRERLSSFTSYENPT

[21] = target: Tyrosine-protein kinase Lck (Homo sapiens) (UniProt P06239); test: Inhibition of LCK (unknown origin) at 500 nM relative to control
Sequence of Tyrosine-protein kinase Lck (Homo sapiens) (P06239 2-509 limits assumed): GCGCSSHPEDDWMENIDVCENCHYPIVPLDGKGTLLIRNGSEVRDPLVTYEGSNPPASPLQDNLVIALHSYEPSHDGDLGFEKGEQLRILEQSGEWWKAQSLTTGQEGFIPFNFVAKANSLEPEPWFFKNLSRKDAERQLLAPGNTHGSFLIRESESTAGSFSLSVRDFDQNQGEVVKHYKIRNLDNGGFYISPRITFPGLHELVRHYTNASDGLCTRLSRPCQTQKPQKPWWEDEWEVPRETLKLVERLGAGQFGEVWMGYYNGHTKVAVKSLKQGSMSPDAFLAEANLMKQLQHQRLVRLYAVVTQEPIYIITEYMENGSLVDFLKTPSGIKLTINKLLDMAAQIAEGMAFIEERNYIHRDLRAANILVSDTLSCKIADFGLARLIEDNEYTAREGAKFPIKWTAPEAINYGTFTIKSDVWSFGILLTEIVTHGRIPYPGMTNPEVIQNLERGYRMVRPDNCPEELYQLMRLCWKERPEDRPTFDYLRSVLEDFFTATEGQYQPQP

[22] = target: Serine/threonine-protein kinase Chk1 (Homo sapiens) (UniProt O14757); test: Inhibition of CHK1 (unknown origin) at 100 nM relative to control
MDA-MB-231 = test: Antiproliferative activity against human MDA-MB-231 cells
[23] = Plasma concentration in BALB/c mouse at 2.5 mg/kg, iv at 0.25 hrs by LC/MS-MS analysis; type: ADME, organism-based
[24] = target: Aurora kinase A (Homo sapiens) (UniProt O14965); test: Inhibition of aurora A (unknown origin) at 100 nM relative to control
[25] = target: Serine/threonine-protein kinase Sgk1 (Homo sapiens) (UniProt O00141); test: Inhibition of SGK (unknown origin) at 500 nM relative to control
[26] = target: Tyrosine-protein kinase JAK3 (Homo sapiens) (UniProt P52333); test: Inhibition of JAK3 (unknown origin) at 500 nM relative to control
Sequence of Tyrosine-protein kinase JAK3 (Homo sapiens) (P52333 whole entry): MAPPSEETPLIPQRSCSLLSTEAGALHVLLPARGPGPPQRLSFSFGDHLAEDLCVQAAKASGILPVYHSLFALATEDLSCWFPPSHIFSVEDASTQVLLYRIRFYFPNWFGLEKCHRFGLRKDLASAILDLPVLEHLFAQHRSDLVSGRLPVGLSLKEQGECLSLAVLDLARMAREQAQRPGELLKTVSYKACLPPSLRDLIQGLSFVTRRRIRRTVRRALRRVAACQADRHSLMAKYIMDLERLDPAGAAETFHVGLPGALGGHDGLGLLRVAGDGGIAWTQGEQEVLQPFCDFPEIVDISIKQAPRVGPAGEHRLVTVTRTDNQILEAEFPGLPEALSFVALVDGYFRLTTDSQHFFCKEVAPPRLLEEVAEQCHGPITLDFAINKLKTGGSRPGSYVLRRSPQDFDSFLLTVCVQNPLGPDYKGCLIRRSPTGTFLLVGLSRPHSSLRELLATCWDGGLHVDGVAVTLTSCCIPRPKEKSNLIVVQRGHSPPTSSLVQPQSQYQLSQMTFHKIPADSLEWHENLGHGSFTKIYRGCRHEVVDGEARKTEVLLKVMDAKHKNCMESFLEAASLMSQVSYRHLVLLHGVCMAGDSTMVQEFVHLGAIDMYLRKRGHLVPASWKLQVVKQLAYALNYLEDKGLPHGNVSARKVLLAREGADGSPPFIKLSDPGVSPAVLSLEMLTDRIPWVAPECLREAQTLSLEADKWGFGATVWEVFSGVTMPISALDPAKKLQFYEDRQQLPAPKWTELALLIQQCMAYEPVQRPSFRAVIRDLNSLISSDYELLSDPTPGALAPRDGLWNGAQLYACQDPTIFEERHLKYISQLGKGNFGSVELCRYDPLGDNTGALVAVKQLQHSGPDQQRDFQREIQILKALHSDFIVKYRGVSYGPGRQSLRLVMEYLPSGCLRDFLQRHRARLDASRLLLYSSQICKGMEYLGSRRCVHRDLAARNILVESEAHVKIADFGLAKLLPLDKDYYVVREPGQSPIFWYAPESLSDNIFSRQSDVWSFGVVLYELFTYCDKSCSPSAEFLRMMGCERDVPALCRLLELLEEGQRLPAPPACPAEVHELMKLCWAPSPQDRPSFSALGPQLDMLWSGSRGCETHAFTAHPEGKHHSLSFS

[27] = Selectivity ratio of IC50 for HEK cells to IC50 for human MCF7 cells
[28] = target: Inhibitor of nuclear factor kappa-B kinase subunit beta (Homo sapiens) (UniProt O14920); test: Inhibition of IKKbeta (unknown origin) at 500 nM relative to control
[29] = target: Tyrosine-protein kinase Lck (Homo sapiens) (UniProt P06239); test: Inhibition of LCK (unknown origin) at 100 nM relative to control
[30] = target: Protein-tyrosine kinase 6 (Homo sapiens) (UniProt Q13882); test: Inhibition of BRK (unknown origin) at 100 nM relative to control
[31] = target: Serine/threonine-protein kinase PLK1 (Homo sapiens) (UniProt P53350); test: Inhibition of PLK1 (unknown origin) at 100 nM relative to control
[32] = Plasma concentration in BALB/c mouse at 2.5 mg/kg, iv at […] by LC/MS-MS analysis; type: ADME, organism-based
4T1 [33] = test: Antitumor activity against mouse 4T1 cells allografted in Balb/C mouse assessed as tumor growth inhibition at 15 mg/kg, iv administered every 3 days for 21 days measured 2 times for every week during dosing relative to control; type: functional; settings: 4T1, iv, read-out: TGI
[34] = target: Dual specificity tyrosine-phosphorylation-regulated kinase 1A (Homo sapiens) (UniProt Q13627); settings: at 100 nM
[35] = target: Phosphatidylinositol 4,5-bisphosphate 3-kinase catalytic subunit alpha isoform (Homo sapiens) (UniProt P42336); test: Inhibition of PI3Kalpha (unknown origin) at 100 nM relative to control
[36] = Plasma concentration in BALB/c mouse at 2.5 mg/kg, iv at 0.5 hrs by LC/MS-MS analysis; type: ADME, organism-based
[37] = target: Tyrosine-protein kinase CSK (Homo sapiens) (UniProt P41240); test: Inhibition of CSK (unknown origin) at 100 nM relative to control
[38] = target: Ribosomal protein S6 kinase beta-1 (Homo sapiens) (UniProt P23443); test: Inhibition of S6K1 (unknown origin) at 500 nM relative to control
[39] = target: Vascular endothelial growth factor receptor 1 (Homo sapiens) (UniProt P17948); test: Inhibition of VEGFR1 (unknown origin) at 100 nM relative to control
[40] = target: Tyrosine-protein kinase JAK3 (Homo sapiens) (UniProt P52333); test: Inhibition of JAK3 (unknown origin) at 100 nM relative to control
[41] = target: Insulin receptor-related protein (Homo sapiens) (UniProt P14616); test: Inhibition of IRR (unknown origin) at 500 nM relative to control
[42] = target: Aurora kinase A (Homo sapiens) (UniProt O14965); test: Inhibition of aurora A (unknown origin) at 500 nM relative to control
[43] = target: Serine/threonine-protein kinase Sgk1 (Homo sapiens) (UniProt O00141); test: Inhibition of SGK (unknown origin) at 100 nM relative to control
[44] = target: Mitogen-activated protein kinase 10 (Homo sapiens) (UniProt P53779); test: Inhibition of JNK3 (unknown origin) at 500 nM relative to control
[45] = target: Glycogen synthase kinase-3 beta (Homo sapiens) (UniProt P49841); test: Inhibition of GSK3b (unknown origin) at 100 nM relative to control
Sequence of Glycogen synthase kinase-3 beta (Homo sapiens) (P49841 whole entry, looked up): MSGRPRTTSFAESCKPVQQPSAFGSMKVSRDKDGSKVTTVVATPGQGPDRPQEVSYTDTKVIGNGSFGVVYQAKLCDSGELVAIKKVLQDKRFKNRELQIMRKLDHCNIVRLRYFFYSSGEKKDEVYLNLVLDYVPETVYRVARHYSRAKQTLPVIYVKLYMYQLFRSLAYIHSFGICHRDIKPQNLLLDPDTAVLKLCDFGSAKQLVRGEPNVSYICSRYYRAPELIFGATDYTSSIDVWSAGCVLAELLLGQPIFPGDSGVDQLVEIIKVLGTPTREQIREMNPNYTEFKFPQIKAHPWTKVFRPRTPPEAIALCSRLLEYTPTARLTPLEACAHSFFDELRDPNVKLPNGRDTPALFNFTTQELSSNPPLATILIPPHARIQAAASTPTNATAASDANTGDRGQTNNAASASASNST

[46] = target: Glycogen synthase kinase-3 beta (Homo sapiens) (UniProt P49841); test: Inhibition of GSK3b (unknown origin) at 500 nM relative to control
T47D = test: Antiproliferative activity against human T47D cells after 72 hrs by SRB assay
[47] = target: Serine/threonine-protein kinase PLK1 (Homo sapiens) (UniProt P53350); test: Inhibition of PLK1 (unknown origin) at 500 nM relative to control

SMILES: COc1cccc2c1C(=O)c1c(O)c3c(c(O)c1C2=O)C[C@@](O)(C(=O)CO)C[C@@H]3O[C@H]1C[C@H](N)[C@H](O)[C@H](C)O1 [DOXORUBICIN]
inhibition in vivo at 5 mg/kg (4T1 [1]): 97.3% | Activity (Mus musculus [2]): Toxic | Activity (Mus musculus [3]): Non-Toxic

concentration at 1 h [4]: 35.3 ng/mL | inhibition [5]: 11.4% | IC50 (HCT-116): 100 nM | inhibition [6]: 84.5% | IC50 (BT-549): 130 nM | inhibition [7]: -4.6% | inhibition [8]: 6.9% | inhibition [9]: 4.1% | inhibition [10]: 6.7% | inhibition [12]: 3.1% | inhibition [13]: 98.3% | inhibition [14]: 13.7% | inhibition [15]: 37.2% | IC50 (4T1 [16]): 650 nM | IC50 (MDA-MB-468): 160 nM | IC50 (MCF7): 200 nM | inhibition [17]: 21.1% | inhibition [18]: -7.9% | inhibition [19]: 20.1% | IC50 (SH-SY5Y): 120 nM | inhibition [20]: 9.5% | inhibition [21]: 8.3% | inhibition [22]: 13.4% | IC50 (MDA-MB-231): 200 nM | concentration at 0.25 h [23]: 141 ng/mL | inhibition [24]: 10.6% | inhibition [25]: 38.1% | inhibition [26]: 14.6% | inhibition [28]: 43.8% | inhibition [29]: 7.3% | inhibition [30]: 10.6% | inhibition [31]: -1.7% | concentration at […] [32]: 313 ng/mL | inhibition [34]: 96% | inhibition [35]: 11.5% | concentration at 0.5 h [36]: 54.9 ng/mL | inhibition [37]: 6.9% | inhibition [38]: 91.7% | inhibition [39]: 0.9% | inhibition [40]: 31.9% | inhibition [41]: -4.6% | inhibition [42]: 9.5% | inhibition [43]: 29.3% | inhibition [44]: -2.6% | inhibition [45]: 13.4% | inhibition [46]: 13.7% | IC50 (T47D): 200 nM | inhibition [47]: 14.6%
SMILES: COc1ccnc2[nH]cc(-c3ccnc(N)n3)c12 [MERIOLIN 3]
IC50 [11]: 188 nM | Ratio IC50 [27]: 0.94 | inhibition in vivo at 15 mg/kg (4T1 [33]): 95%
